The source of these data is ChEMBL document CHEMBL4680220, “Synthesis and biological evaluation of acridine-based histone deacetylase inhibitors as multitarget agents against Alzheimer's disease” (Eur J Med Chem, 2020).

Data set [1] deals with Amyloid-beta precursor protein (Homo sapiens, UniProt P05067). The data set can be described thus: Inhibition of amyloid beta (1 to 42) (unknown origin) self aggregation after 24 hrs by thioflavin-T fluorescence method. The procedure, abridged: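 ThT aggregation assay. Compound at varying concentrations combined with 10 µM Aβ1-42 (1 mM DMSO stock), 10 µM ThT, 1 mM EDTA in 50 mM phosphate buffer (150 mM NaCl, pH 7.4). Incubated 24 h at 37 °C with shaking at 700 rpm; fluorescence ex 440/em 486 nm. 0.1% DMSO wells = 100% aggregation; compound wells without Aβ = background. IC50 from triplicates.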
Chain of Amyloid-beta precursor protein (P05067 whole entry): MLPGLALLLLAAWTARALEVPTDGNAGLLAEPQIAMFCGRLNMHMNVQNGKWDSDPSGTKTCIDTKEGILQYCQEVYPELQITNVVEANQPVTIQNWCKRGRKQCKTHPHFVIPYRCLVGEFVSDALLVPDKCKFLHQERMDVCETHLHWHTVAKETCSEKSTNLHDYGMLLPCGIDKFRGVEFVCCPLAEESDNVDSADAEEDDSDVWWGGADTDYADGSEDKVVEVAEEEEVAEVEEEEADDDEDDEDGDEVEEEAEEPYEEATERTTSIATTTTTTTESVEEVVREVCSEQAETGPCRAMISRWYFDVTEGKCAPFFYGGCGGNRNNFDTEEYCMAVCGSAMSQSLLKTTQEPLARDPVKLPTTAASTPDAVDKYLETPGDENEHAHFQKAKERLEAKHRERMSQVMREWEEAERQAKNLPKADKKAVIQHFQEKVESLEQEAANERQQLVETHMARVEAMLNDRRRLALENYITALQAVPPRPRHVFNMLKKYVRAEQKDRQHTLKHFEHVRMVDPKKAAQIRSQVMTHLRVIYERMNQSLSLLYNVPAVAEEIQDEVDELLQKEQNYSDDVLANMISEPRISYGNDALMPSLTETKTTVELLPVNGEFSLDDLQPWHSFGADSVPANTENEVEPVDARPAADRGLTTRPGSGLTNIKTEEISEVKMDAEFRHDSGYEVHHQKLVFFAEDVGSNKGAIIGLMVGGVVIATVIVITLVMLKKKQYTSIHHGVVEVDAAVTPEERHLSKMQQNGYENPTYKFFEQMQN

Data set [2] has as its target Class 1 histone deacetylase (Homo sapiens, UniProt Q13547+O15379+Q92769+Q9BY41). The data set can be described thus: Inhibition of class 1 HDAC in human HeLa cell nuclear extract using Boc-Lys(Ac)-AMC as substrate preincubated for 5 mins followed by substrate addition and measured after 30 mins by fluorescence assay. The class given is cell-based.
The target of data set [3] is Histone deacetylase 4 (Homo sapiens, UniProt P56524). Briefly: Inhibition of recombinant human N-terminal GST-tagged/C-terminal His-tagged HDAC4 (627 to 1084 residues) expressed in baculovirus expression system using Boc-Lys(TFA)-AMC as substrate preincubated for 5 mins followed by substrate addition and measured after 30 mins by fluorescence assay.
Chain of Histone deacetylase 4 (P56524 whole entry, the tested form may be a part): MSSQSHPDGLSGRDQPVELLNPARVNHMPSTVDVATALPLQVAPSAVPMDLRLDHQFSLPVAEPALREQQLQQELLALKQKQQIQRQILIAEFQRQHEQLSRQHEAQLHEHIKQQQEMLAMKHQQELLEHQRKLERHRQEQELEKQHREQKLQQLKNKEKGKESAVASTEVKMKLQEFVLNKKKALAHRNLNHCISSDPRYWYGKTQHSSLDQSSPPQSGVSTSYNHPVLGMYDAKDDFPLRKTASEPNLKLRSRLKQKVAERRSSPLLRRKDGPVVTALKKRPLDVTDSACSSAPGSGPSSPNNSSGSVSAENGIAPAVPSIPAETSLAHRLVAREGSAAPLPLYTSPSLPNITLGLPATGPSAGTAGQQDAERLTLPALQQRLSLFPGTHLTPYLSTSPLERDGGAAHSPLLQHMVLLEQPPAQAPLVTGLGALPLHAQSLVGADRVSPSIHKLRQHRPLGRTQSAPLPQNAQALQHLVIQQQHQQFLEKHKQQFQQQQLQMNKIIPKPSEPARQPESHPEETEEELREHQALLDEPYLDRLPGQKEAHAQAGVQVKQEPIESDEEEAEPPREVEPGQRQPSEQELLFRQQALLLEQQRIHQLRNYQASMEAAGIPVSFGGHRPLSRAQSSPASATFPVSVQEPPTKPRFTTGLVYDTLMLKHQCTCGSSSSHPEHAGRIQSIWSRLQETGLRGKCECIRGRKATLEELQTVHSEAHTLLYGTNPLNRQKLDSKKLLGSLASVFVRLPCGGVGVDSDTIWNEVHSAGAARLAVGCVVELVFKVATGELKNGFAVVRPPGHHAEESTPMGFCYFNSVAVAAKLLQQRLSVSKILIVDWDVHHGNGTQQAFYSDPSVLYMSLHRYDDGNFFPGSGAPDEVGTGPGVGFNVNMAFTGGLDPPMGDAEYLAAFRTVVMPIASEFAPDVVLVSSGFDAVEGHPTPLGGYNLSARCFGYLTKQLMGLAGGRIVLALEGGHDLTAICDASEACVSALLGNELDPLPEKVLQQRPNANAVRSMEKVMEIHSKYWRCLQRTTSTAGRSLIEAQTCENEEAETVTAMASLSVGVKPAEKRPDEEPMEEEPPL
Data set [4] concerns the target Histone deacetylase 5 (Homo sapiens, UniProt Q9UQL6). Briefly: Inhibition of recombinant human C-terminal His-tagged HDAC5 (656 to 1122 residues) expressed in baculovirus infected Sf9 insect cells using fluorogenic HDAC 2A substrate preincubated for 5 mins followed by substrate addition and measured after 30 mins by fluorescence assay.
The nature of data set [5]: Elimination rate constant in human liver microsomes at 1 uM preincubated for 3 mins followed by NADPH addition and measured up to 60 mins by LC-MS/MS analysis. In kind it is ADME, Microsome. To be noted: time <=63 min. Summed up:
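Mixed-gender human liver microsomes with test article at 1 µM final. Testosterone (5 µM) run separately as control. Mixture without cofactor equilibrated 3 min at 37 °C in a shaking water bath, then started with cofactor. Aliquots taken at 0, 10, 20, 30 and 60 min. CLint = k/P, where k is the elimination rate constant and P is the incubation protein concentration.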

The target in data set [6] is Acetylcholinesterase (Homo sapiens, UniProt P22303). Briefly: Inhibition of recombinant human C-terminal 6His-tagged AChE (Glu32 to Leu614 residues) expressed in CHO cells using acetylthiocholine iodide as substrate preincubated for 5 mins measured after 15 mins by DTNB reagent based assay. The procedure, abridged: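 Enzyme, compounds, acetylthiocholine iodide and DTNB diluted in 100 mM phosphate buffer pH 7.4. AChE was preincubated with the compound at varying concentrations for 5 min at 37 °C. The reaction was started with 1 mM ATCI solution and run 15 min at 37 °C. 2 mM DTNB solution was then added for 5 min. Absorbance read at 412 nm. IC50 set 0.1% DMSO wells as 100% and no-enzyme wells as 0%. Run in triplicate.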
Chain of Acetylcholinesterase (P22303 whole entry): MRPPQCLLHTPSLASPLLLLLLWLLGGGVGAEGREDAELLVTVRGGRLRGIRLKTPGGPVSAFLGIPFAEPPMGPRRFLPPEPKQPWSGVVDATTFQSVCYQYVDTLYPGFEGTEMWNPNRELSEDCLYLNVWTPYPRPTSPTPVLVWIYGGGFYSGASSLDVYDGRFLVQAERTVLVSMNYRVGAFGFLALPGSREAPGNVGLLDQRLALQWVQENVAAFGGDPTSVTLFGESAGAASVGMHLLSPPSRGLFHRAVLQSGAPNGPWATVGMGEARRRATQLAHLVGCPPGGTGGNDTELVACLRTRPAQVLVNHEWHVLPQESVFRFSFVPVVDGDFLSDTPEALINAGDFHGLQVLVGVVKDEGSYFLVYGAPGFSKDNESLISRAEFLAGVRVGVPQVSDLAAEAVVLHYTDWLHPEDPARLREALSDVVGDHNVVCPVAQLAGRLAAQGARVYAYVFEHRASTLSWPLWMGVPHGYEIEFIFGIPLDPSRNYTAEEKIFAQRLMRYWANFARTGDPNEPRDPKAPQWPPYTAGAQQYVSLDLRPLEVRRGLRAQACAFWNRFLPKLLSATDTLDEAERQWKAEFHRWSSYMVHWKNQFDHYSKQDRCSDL

The subject of data set [7] is MDR1. The data set can be described thus: Efflux ratio of apparent permeability across basolateral to apical side over apical to basolateral side in MDCK-MDR1 cells at 5 uM measured after 2 hrs by LC-MS/MS analysis. In kind it is ADME, cell-based, Canis lupus familiaris. The settings on record: dog. Summed up: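 MDR1-MDCK monolayers grown to confluence on collagen-coated microporous membranes. Test article dosed at 5 µM apical (A-to-B) or basolateral (B-to-A) in HBSS with 10 mM HEPES, 15 mM glucose, pH 7.4; receiver buffer has 1% BSA. 37 °C, 5% CO2; donor and receiver sampled at 120 min, quantified by LC-MS/MS (ESI). Duplicate determinations; lucifer yellow flux checks monolayer integrity. Efflux ratio = Papp(B-A)/Papp(A-B).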

For data set [8], the system named is Hippocampal neurone. Briefly: Induction of neurite outgrowth in Sprague-Dawley rat primary hippocampal neurons assessed as increase in length of axonal neurite incubated for 3 days by DAPI staining based immunofluorescence microscopic analysis. The class given is functional. To be noted: time 3.0 day. Summed up:
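Primary hippocampal neurons from embryonic Sprague-Dawley rats, plated on poly-D-lysine and kept in B27-neurobasal medium. Treated with DMSO or compound from DIV3 for three days, fixed at DIV6 in 4% paraformaldehyde. Axons stained with anti-tau, dendrites with anti-MAP2, nuclei with DAPI; fluorescence microscopy. At least 20 neurons traced for number and length of primary, secondary and tertiary neurites.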

In data set [9] the target is T1, Histone deacetylase 7 (Homo sapiens, UniProt Q8WUI4).
T1 sequence (Q8WUI4 whole entry): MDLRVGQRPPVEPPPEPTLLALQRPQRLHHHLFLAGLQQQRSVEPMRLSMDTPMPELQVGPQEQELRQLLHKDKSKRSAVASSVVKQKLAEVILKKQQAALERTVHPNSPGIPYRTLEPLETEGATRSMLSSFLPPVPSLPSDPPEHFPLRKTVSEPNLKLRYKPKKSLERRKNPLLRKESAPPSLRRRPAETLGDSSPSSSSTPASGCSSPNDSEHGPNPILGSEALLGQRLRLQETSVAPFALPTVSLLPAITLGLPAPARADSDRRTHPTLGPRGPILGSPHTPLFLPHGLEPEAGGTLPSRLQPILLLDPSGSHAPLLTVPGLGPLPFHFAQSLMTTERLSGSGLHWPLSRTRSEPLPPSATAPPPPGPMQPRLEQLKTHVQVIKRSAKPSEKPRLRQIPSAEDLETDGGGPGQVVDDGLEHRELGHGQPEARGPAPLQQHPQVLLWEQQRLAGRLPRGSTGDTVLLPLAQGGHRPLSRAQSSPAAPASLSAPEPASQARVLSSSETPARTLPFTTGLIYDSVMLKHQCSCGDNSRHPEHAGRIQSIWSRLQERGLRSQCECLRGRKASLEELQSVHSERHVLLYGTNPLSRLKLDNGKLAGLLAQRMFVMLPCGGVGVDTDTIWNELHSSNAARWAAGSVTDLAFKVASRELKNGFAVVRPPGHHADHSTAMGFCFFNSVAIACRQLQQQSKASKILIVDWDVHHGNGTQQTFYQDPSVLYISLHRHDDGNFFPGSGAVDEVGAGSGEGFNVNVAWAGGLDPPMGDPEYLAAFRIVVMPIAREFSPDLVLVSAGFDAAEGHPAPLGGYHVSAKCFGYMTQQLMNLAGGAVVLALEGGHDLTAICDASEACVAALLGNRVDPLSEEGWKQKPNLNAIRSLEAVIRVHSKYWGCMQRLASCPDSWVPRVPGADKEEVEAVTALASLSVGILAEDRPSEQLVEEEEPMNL
The data set can be described thus: Inhibition of recombinant human N-terminal GST-tagged HDAC7 (518 to end residues) expressed in baculovirus infected Sf9 cells using fluorogenic HDAC 2A substrate preincubated for 5 mins followed by substrate addition and measured after 30 mins by fluorescence assay.

Chain of Histone deacetylase 5 (Q9UQL6 whole entry, the tested form may be a part): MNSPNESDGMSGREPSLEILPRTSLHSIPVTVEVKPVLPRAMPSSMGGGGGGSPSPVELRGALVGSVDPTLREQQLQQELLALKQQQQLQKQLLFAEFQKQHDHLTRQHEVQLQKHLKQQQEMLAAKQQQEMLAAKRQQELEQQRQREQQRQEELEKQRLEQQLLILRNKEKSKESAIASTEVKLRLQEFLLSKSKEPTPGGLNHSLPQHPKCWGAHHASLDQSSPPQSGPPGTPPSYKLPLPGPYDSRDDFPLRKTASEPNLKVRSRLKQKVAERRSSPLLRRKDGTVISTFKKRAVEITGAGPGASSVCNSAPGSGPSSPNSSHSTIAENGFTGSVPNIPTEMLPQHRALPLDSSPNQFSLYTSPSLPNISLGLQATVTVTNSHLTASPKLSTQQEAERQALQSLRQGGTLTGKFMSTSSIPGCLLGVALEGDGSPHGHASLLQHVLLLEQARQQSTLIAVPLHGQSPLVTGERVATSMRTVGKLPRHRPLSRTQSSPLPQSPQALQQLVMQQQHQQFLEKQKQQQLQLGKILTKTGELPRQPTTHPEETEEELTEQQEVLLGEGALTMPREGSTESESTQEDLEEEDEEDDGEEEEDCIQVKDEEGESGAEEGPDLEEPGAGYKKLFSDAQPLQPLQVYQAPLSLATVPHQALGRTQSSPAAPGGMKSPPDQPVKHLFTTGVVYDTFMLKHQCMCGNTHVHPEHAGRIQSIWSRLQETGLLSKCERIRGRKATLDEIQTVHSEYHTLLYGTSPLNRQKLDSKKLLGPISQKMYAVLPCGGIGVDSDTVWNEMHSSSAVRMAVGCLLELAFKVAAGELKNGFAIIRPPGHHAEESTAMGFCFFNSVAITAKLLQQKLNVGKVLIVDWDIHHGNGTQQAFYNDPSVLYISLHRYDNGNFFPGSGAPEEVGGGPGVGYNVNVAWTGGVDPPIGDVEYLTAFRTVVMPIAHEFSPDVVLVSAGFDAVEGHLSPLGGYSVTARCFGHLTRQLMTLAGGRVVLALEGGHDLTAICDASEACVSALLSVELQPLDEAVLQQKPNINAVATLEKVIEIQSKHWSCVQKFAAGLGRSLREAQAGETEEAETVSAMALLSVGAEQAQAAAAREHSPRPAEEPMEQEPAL

On to `O=C(NO)c1ccc(Nc2c3ccccc3nc3ccccc23)cc1`, for which the IC50 stood at 3000 nM in [1]; 550 nM in data set [2]; 2240 nM in data set [3]; 850 nM in [4]; 720 nM in data set [6]. In [5], this compound gave a k el at 1 h, 1 µM of 0.00034 s⁻¹.
For the compound `O=C(NO)c1ccc(Nc2c3ccccc3nc3ccc(Br)cc23)cc1`, in data set [7], the efflux ratio at 2 h, 5 µM came out at 7.42. The IC50 in data set [1] turned out to be 1100 nM; in data set [2] it was 160 nM; in [3], 7850 nM; in data set [9], 9130 nM; in data set [4] it was 7190 nM; in data set [6], 880 nM. For the same compound, in data set [8], the Activity result was “Dose-dependent effect”. In data set [5], this compound showed a k el at 1 h, 1 µM of 0.000305 s⁻¹.
